PMI act – activators of human PMI, primary screen, biochemical, fluorescence intensity, near-Km mannose 6-phosphate. Mannose-6-phosphate isomerase (Homo sapiens), P34949. AID 1214, 2008. hit rate 0.005% among 190,000. activation factor at 20 µM. purified human PMI, coupled resazurin fluorescence, 20 min; hits give high values; 1 = vehicle control, 0 substrate-free wells;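 active = activation factor of 2 or more at 20 µM, relative to plate controls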
TNAP inh noacc – human TNAP enzyme inhibitors, primary screen, biochemical, luminescent, no phosphate acceptor, uHTS; inhibition, % at 20 µM; hit rate 0.26% among 200,000; AID 1012, 2008; Alkaline phosphatase, tissue-nonspecific isozyme (Homo sapiens), P05186; purified TNAP, CDP-star luminescence, 30 min;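 active = tissue-nonspecific alkaline phosphatase inhibition above about 50% at 20 µM in the single-dose screen, limit read from the data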;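 also: 0% = DMSO negative control and 100% = EDTA positive control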
Target sequence (P05186 whole entry, looked up): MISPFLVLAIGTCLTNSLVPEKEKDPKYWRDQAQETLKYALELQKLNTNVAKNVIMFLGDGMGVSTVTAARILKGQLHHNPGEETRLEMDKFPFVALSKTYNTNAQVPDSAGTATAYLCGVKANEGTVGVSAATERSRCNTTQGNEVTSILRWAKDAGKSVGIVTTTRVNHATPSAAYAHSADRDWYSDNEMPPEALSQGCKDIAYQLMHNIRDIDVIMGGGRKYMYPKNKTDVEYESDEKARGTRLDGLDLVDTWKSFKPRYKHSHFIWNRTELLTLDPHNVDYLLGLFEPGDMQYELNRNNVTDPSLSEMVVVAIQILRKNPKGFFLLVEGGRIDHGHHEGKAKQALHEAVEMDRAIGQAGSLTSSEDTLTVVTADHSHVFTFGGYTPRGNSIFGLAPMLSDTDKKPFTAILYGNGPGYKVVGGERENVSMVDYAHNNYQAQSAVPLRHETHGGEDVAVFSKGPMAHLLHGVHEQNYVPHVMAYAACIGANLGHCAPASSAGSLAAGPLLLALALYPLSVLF
TNAP inh hi DEA – human TNAP enzyme inhibitors, primary screen, biochemical, luminescent, high phosphate acceptor level, uHTS. Alkaline phosphatase, tissue-nonspecific isozyme (Homo sapiens), P05186. purified TNAP, CDP-star luminescence, 1 M DEA. inhibition, % at 20 µM. hit rate 0.03% among 200,000. AID 1135, 2008;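 active = over 50% inhibition of tissue-nonspecific alkaline phosphatase at 20 µM in the single-dose screen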;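 also: plate controls were DMSO wells for no effect and EDTA-quenched wells as full inhibition for full effect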
Rad51 HR inh – human RAD51 strand exchange inhibitors, primary screen, biochemical, fluorescence; inhibition, % at 10 µM; DNA repair protein RAD51 homolog 1 (Homo sapiens), Q06609; hit rate 0.085% among 200,000; hRad51 DNA strand exchange, fluorescence dequenching;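 active = inhibition above 40% at the single screening dose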;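 also: 0% = DMSO control wells and 100% = blanks with heterologous ssDNA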
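Material: Human Rad51 nucleoprotein filaments preassembled on unlabelled ssDNA | Also added: Labelled 47-mer dsDNA for strand exchange | Dosing: Single dose, 10 µM final compound | Schedule: 30-min compound preincubation and 15-min exchange, both room temperature | Technique: Fluorescence dequenching at 485/520 nm | Measure: Percent inhibition relative to plate controls and blanks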
PMI act hi M6P – human PMI activators, high substrate, primary screen, biochemical, fluorescence intensity, near-saturating mannose 6-phosphate | hit rate 0.34% among 190,000 | activation factor at 20 µM | coupled PMI enzyme assay, resazurin fluorescence, 20 min; hits give high values; 1 = untreated enzyme, 0 = substrate-free blank | Mannose-6-phosphate isomerase (Homo sapiens), P34949;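 active = activation factor of 2 or more at 20 µM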
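Test system: human phosphomannose isomerase with PGI, G6PDH, diaphorase coupling enzymes / Doses: 20 µM compound, 1% DMSO / Times: enzyme reaction with compound 20 min at room temperature / Measured by: Diaphorase-driven resazurin-to-resorufin fluorescence, excitation 544, emission 590 nm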
TNAP act hiacc – TNAP activators at high phosphate acceptor level, primary screen, biochemical, luminescence, uHTS. Alkaline phosphatase, tissue-nonspecific isozyme (Homo sapiens), P05186. AID 1136, 2008. purified TNAP, CDP-star luminescence, 1 M DEA, 30 min; hits give high values; 0 = EDTA background, 1 = DMSO-only activity. 200,000 tested, under 10 active. activation factor at 20 µM;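 active = activation factor at least 2 at 20 µM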
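Test system – human TNAP · Doses – 20 µM single point · Incubation – 30 min, room temperature · Signal – luminescent substrate turnover signal · Read-out basis – activation factor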
* = called active by the depositor; / = no result given. Shown are actives, neighbours in structure and some others; about 0.6% of the full set was active somewhere.

SMILES | PMI act | TNAP inh noacc | TNAP inh hi DEA | Rad51 HR inh | PMI act hi M6P | TNAP act hiacc
COc1ccc(C2NN=C(c3ccc(C)cc3)S2)cc1OC (stereo not drawn) | 1.8 | -10.5 | -4.6 | 3.1 | 2.9* | 1
Cc1ccccc1C1CC(=O)NC2=C1C(=O)CCC2 (stereo not drawn) | 1.1 | 5.1 | -0.5 | -8.6 | 1.1 | 1
COc1ccc(-c2cc(C(F)(F)F)nc(SCC(=O)Nc3cc(C)on3)n2)cc1OC | 1 | -10.0 | -1.3 | 8.2 | 1 | 1
CC1=Nn2c(nnc2-c2cc(-c3ccccc3)n[nH]2)SC1 | 1 | 50.7* | -1.0 | -0.2 | 1 | 1
CC(C)(CO)NCc1ccc(Br)cc1 | 1.1 | -1.4 | 8.1 | 43.5* | 1.1 | 0.9
CC(C)CSc1n[nH]c(N)n1 | 1.1 | 50.0* | -0.9 | / | 1.1 | 1
CCOC(=O)c1oc2nc(C(C)C)c3c(c2c1N)CC(C)(C)OC3 | 1 | -14.6 | -6.6 | -9.0 | 0.9 | 1.1
CC1(C(=O)CSc2nc3ccccc3[nH]2)CCC(=O)O1 (stereo not drawn) | 0.9 | -9.6 | -2.8 | -4.0 | 1 | 1
COC(=O)CN1C(=O)C(O)(CC(=O)c2ccc(C)o2)c2ccccc21 (stereo not drawn) | 0.9 | -4.9 | -0.4 | -0.1 | 1 | 1
CSCCC1Nc2ccc(S(=O)(=O)N3CCOCC3)cc2NC1=O (stereo not drawn) | 1.9 | -10.0 | -4.5 | -11.6 | 2.6* | 1
CC(=O)Nc1ccc(S(=O)(=O)Nc2ccc(S(=O)(=O)N3CCCC3)cc2)cc1 | 1.1 | -6.1 | 0.9 | -5.9 | 1.1 | 1
O=C(N/N=C/c1ccc([N+](=O)[O-])cc1)c1cc(-c2ccc3c(c2)OCO3)n[nH]1 | / | / | / | 7.4 | / | /
Cc1cc(C(=O)N2CCN(c3ccc(C(F)(F)F)cn3)CC2)c(C)o1 | / | / | / | -5.3 | / | /
O=c1c(OC2OC(CO)C(O)C(O)C2O)c(-c2ccc(O)c(O)c2)oc2cc(O)cc(O)c12 (stereo not drawn) | 0.4 | 40.1 | 13.5 | 0.2 | 0.7 | 0.9
CC(C)NC(=O)Nc1n[nH]c(Nc2ccc(Cl)cc2)n1 | / | / | / | -5.5 | / | /
CCCCc1nc(SCC(=O)Nc2cc(C)on2)n[nH]1 | 1.1 | 56.9* | -7.5 | 3.9 | 1.1 | 1.1
Cc1ccc2c(ccc(=S)n2C)c1 | 1.9 | -8.7 | -3.9 | -0.9 | 2.7* | 1
Cc1ccc(N2C(=N)SCC2=O)cc1Cl | 1 | 21.1 | -5.2 | 3.0 | 1 | 1.1
COc1cc(C(c2c(C)[nH][nH]c2=O)c2c(C)[nH][nH]c2=O)ccc1OS(=O)(=O)c1ccccc1 | 0.8 | 28.6 | 71.8* | 7.1 | 0.8 | 0.3
Cc1occc1-c1n[nH]c(=S)n1CC(C)C | 1 | 18.9 | -2.7 | -3.0 | 1 | 1
COc1ccc(C(=O)Nc2n[nH]c(-c3ccncc3)n2)cc1 | 1.1 | 91.8* | 2.0 | 0.9 | 1.1 | 1
O=S(=O)(Nc1ccc(N=Nc2ccc(O)c3ccccc23)cc1)c1ccccc1 | 0.9 | 53.3* | 49.3 | -2.5 | 0.8 | 0.5
Cn1cc(C(=O)c2ccc(Cl)cc2Cl)cc1C(=O)N/N=C(\N)COc1ccc(F)cc1 | 0.9 | -10.2 | -1.4 | -12.4 | 1 | 1
Cc1ccc(SCCC(=O)Nc2cccnc2)cc1 | / | -10.0 | -6.4 | -4.1 | / | 1.1
O=C(Nc1ccc(Cl)cc1)[C@@H]1[C@@H]2C(=O)N(c3ccc4ccccc4c3)C(=O)[C@@H]2[C@H]2C=CC=NN21 | 1.5 | -1.0 | 0.6 | -0.1 | 2* | 1
SMILES | PMI act | TNAP inh noacc | TNAP inh hi DEA | Rad51 HR inh | PMI act hi M6P | TNAP act hiacc
Cc1ccc(-c2nnc3ccc(SC(C)C(=O)O)nn23)cc1 (stereo not drawn) | 0.9 | -8.1 | 2.1 | -6.8 | 1.2 | 1
CN1CCN(C(=O)c2ccc(S(=O)(=O)c3ccc(Br)cc3)cc2)CC1 | 0.9 | -11.1 | -5.5 | 55.2* | 0.8 | 1.1
O=C(Oc1ccc(/C=N/O)cc1)c1ccccc1 | 0.9 | -9.7 | -6.5 | -8.9 | 0.9 | 1.1
COc1cccc(OCC(=O)NNC(=O)c2cccs2)c1 | 1 | -4.2 | -1.4 | 8.2 | 0.9 | 1
CC(C)Cc1cc(C(=O)N2CCC(N3CCC(C(=O)NC4CC4)CC3)CC2)n[nH]1 | 1.1 | 92.1* | -8.1 | -16.5 | 1 | 1.1
NNC(=O)c1cc(O)c(O)c(O)c1 | 0.5 | 57.5* | 15.1 | 3.7 | 0.8 | 0.8
C/C(=N\Nc1ccc(F)cc1F)c1ccc(Br)s1 | 1.7 | -16.5 | -2.5 | 0.6 | 2.6* | 1
COc1ccc(Cl)cc1NC(=O)c1cc(-c2ccc(C)cc2O)n[nH]1 | / | / | / | -11.1 | / | /
CC(C)Cc1cc(C(=O)N2CCC(N3CCC(C(=O)N4CCOCC4)CC3)CC2)n[nH]1 | 1 | 87.9* | -2.6 | 19.8 | 1 | 1
CCCc1n[nH]c2c1C(=O)CC(C)(C)C2 | 0.9 | 63.9* | -3.7 | -9.8 | 0.9 | 1
CN(C(=O)CSc1nnc(-c2ccncc2)n1-c1ccccc1)C1CCS(=O)(=O)C1 (stereo not drawn) | / | / | / | 48.4* | / | /
Fc1cccc(Cl)c1Cn1nnc(-c2ccc3c(c2)OCO3)n1 | 0.8 | -6.4 | 1.2 | -7.0 | 0.8 | 1
COc1ccc(-c2nc(SCC(=O)Nc3cc(C)on3)n[nH]2)cc1 | 1 | 70.4* | 2.5 | -2.3 | 1 | 1
Cc1cc(Cl)ccc1OCC(O)CN1C(C)CCCC1C (stereo not drawn) | 1.1 | -2.2 | -0.4 | -1.7 | 1 | 1
O=C1C2CC=CCC2C(=O)N1c1n[nH]c(CCc2ccccc2)n1 (stereo not drawn) | 0.9 | 78.9* | 2.1 | -4.4 | 0.9 | 1
CC1(CCc2ccccc2)NC(=S)N(c2ccc(Cl)cc2)N1 (stereo not drawn) | 1.7 | -31.3 | 2.6 | / | 2.7* | 1
Cc1[nH]c2ccccc2c1/C=N/Nc1ccc(F)cc1F | 1.5 | -24.1 | 1.5 | / | 2.1* | 1
COCCn1c(CN2CCc3ccccc3C2)nc2c1c(=O)n(C)c(=O)n2C | 1 | -8.8 | -0.1 | 4.7 | 1 | 1
NC1=NN=C(N2N=C(c3ccc(Br)cc3)CC2(O)C(F)(F)F)n2ncnc2C1 (stereo not drawn) | 0.8 | -163.0 | -1.9 | -5.1 | 0.9 | 1

From PubChem
